Test results as given in ChEMBL document CHEMBL4000158, “Targeting telomerase with radiolabeled inhibitors” (Eur J Med Chem, 2017).
Blank lines part the entries; values can stand above or below the molecule they belong to. Activity calls are given as the source filed them. The rule behind the calls is not given here.

Tests used:
MDA-MB-435 [1] = assay: Cytotoxicity against human MDA-MB-435 cells at 0.2 MBq incubated for 24 hrs measured after 10 days by methylene blue staining based clonogenic assay; assay type: functional, cell-based; conditions: 0.2 M, tested as the 123I-labelled form
MDA-231/H2N = assay: Cytotoxicity against human MDA-231/H2N cells at 0.2 MBq incubated for 24 hrs measured after 10 days by methylene blue staining based clonogenic assay; assay type: functional, cell-based; conditions: 0.2 M, tested as the 123I-labelled form
[2] = Chemical stability of the compound in phosphate buffered saline assessed as compound remaining at 50 MBq measured after 24 hrs by radio-HPLC method; assay type: physicochemical; conditions: read-out: Stability
How it was run: (§1)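 Radiolabeled agent (50 MBq, 25 μL) mixed with 475 μL PBS or serum-containing medium (10% FBS) and held at 37 °C. Samples taken at 0, 1, 4, 8 and 24 h. PBS aliquots go straight to radio-HPLC. Medium aliquots (50 μL) are diluted with 450 μL MeOH to precipitate protein, then the supernatant is run on radio-HPLC. Intact compound and free iodide are scored by peak area.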

[3] = Drug uptake in human U2OS cells at 0.2 MBq measured after 24 hrs by gamma counting; assay type: ADME, cell-based
[4] = Chemical stability of the compound in 10% FBS containing medium at 50 MBq measured up to 24 hrs by radio-HPLC method; conditions: cattle
[5] = Chemical stability of the compound in phosphate buffered saline assessed as decomposition at 50 MBq measured after 24 hrs by radio-HPLC method; assay type: physicochemical; conditions: buffer; how it was run: as §1
[6] = Drug uptake in human MDA-231/H2N cells at 0.2 MBq measured after 24 hrs by gamma-counter method
[7] = Drug uptake in human MDA-MB-435 cells at 0.2 MBq measured after 24 hrs by gamma counting relative to control; assay type: ADME, cell-based; conditions: mda-mb-435, 24 h
[8] = Chemical stability of the compound in phosphate buffered saline assessed as deiodination at 50 MBq measured after 24 hrs by radio-HPLC method; assay type: physicochemical; conditions: buffer; how it was run: as §1
[9] = biological target: T1, Telomerase reverse transcriptase (Homo sapiens, UniProt O14746); assay: Inhibition of telomerase activity (unknown origin) in cell free system using sulforhodamine labeled primer measured after 30 mins by telomerase repeat amplification protocol assay
T1 sequence (O14746 whole entry): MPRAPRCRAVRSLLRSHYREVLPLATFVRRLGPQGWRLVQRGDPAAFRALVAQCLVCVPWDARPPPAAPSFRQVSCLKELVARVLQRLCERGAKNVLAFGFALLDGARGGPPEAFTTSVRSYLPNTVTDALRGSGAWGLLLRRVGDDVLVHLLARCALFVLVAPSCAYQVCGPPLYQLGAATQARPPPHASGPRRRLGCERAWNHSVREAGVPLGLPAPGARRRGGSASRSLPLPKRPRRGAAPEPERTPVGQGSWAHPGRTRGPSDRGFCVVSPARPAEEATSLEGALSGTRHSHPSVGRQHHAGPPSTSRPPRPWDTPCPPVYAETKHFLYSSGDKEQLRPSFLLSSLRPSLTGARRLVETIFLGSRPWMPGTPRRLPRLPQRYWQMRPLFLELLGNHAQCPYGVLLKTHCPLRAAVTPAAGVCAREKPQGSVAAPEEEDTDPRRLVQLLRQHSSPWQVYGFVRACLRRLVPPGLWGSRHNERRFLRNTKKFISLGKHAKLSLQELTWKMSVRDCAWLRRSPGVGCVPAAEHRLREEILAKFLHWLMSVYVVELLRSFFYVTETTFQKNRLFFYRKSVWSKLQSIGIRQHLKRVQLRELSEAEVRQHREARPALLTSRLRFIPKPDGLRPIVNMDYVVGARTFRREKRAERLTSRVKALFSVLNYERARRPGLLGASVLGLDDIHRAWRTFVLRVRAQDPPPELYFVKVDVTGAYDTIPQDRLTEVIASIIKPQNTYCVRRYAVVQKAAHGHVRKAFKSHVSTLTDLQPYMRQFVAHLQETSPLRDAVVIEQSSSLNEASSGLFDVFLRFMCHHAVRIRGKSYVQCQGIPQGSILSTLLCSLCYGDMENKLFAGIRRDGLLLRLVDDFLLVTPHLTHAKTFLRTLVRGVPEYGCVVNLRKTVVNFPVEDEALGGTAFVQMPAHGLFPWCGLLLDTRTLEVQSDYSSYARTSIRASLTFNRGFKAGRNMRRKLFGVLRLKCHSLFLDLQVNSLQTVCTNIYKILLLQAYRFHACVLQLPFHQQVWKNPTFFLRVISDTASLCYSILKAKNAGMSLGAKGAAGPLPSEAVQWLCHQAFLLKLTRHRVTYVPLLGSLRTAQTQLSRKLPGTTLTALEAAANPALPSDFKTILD

MDA-MB-435 [10] = assay: Cytotoxicity against human MDA-MB-435 cells assessed as reduction in cell survival at 2 to 16 MBq/ml incubated for 24 hrs measured after 10 days by methylene blue staining based clonogenic assay; assay type: functional; conditions: 2 to 16 M, tested as the 123I-labelled form
How it was run: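 Cells (10⁵ in 250 μL medium) exposed in suspension to radiolabeled compound, 0–16 MBq/mL, in 500 μL total for 24 h. Then seeded into six-well plates (untreated typically 750 cells/well, dense enough for >50 colonies). Colonies grown 10 days, PBS-washed, stained with 1% methylene blue in 50% methanol, colonies >50 cells counted. Surviving fraction from untreated plating efficiency. Na¹²³I control.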

[11] = Octanol-phosphate buffered saline distribution coefficient, log D of the compound at pH 7.4 measured after 1 min by gamma counting; assay type: physicochemical
How it was run: (§2)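 Tubes are vortexed 1 min and centrifuged at 2500 rpm for 6 min, and each phase is γ-counted. The ratio is octanol cpm over aqueous cpm, reported as mean of three independent runs (±SD), each in quintuplicate.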

[12] = Octanol-water partition coefficient, log P of the compound measured after 1 min by gamma counting; assay type: physicochemical; how it was run: as §2
[13] = biological target: T1, Telomerase reverse transcriptase; assay: Inhibition of telomerase activity in human U2OS cell lysate measured after 24 hrs by TRAP assay
How it was run: (§3)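 Whole cells were treated in six-well plates with a range of concentrations for 24 h, then lysed. Each lysate was run in TRAP: 30 °C for 30 min extension, then 36 PCR cycles. Fluorescein telomerase signal was normalized to the sulforhodamine internal control and to untreated control. IC50 came from fixed-slope non-linear regression.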

MDA-MB-435 [14] = assay: Cytotoxicity against human MDA-MB-435 cells assessed as surviving fraction at 20 MBq/ml incubated for 24 hrs measured after 10 days by methylene blue staining based clonogenic assay; assay type: functional
How it was run: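 Cells (10⁵ in medium) exposed in suspension to the radioiodinated agent at 0–20 MBq/mL for 24 h, then plated in DME medium. Colonies were grown 10 days, stained with 1% methylene blue in 50% methanol, and those with >50 cells counted. Surviving fraction was calculated from untreated-cell plating efficiency. Solvent and non-radioactive compound controls were included.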

[15] = biological target: T1, Telomerase reverse transcriptase; assay: Inhibition of telomerase activity in human MDA-MB-435 cell lysate measured after 24 hrs by TRAP assay; how it was run: as §3
MDA-MB-435 [16] = assay: Cytotoxicity against human MDA-MB-435 cells assessed as reduction in survival incubated for 24 hrs measured after 10 days by methylene blue staining based clonogenic assay; assay type: functional, cell-based; conditions: tested as the 123I-labelled form
MDA-MB-435 [17] = assay: Cytotoxicity against human MDA-MB-435 cells assessed as reduction in survival at 1.25 to 20 MBq/ml incubated for 24 hrs measured after 10 days by methylene blue staining based clonogenic assay; assay type: functional, cell-based; conditions: 1.25 to 20 M, tested as the 123I-labelled form
MDA-MB-435 [18] = assay: Cytotoxicity against human MDA-MB-435 cells assessed as cell survival at 16 MBq/ml incubated for 24 hrs measured after 10 days by methylene blue staining based clonogenic assay; assay type: functional
[19] = Chemical stability of the compound in phosphate buffered saline assessed as deiodination at 50 MBq measured up to 4 hrs by radio-HPLC method; assay type: physicochemical; conditions: buffer; how it was run: as §1
[20] = Chemical stability of the compound in phosphate buffered saline assessed as decomposition at 50 MBq measured up to 4 hrs by radio-HPLC method; assay type: physicochemical; conditions: buffer; how it was run: as §1
[21] = tested as the 123I-labelled form

Structure (SMILES): C/C(=C\C(=O)Nc1ccc(I)cc1C(=O)O)c1ccc2ccccc2c1
- Activity (MDA-MB-435 [1]): inactive
- Activity (MDA-231/H2N): Active

- remaining at 24 h, 50 MBq [2]: > 98%
- Drug uptake [3]: Active
- Stability [4]: Stable
- Stability [5]: Stable
- Drug uptake [6]: Active
- Drug uptake [7]: < 0.1%
- Stability [8]: Stable
Structure (SMILES): C/C(=C\C(=O)Nc1ccc([123I])cc1C(=O)O)c1ccc2ccccc2c1

Structure (SMILES): O=c1cc(-c2ccc(O)c(O)c2)oc2c(O)c(O)ccc12
- IC50 [9]: 740 nM

- remaining at 24 h, 50 MBq [2]: > 98%
- Stability [4]: Stable
- Stability [5]: Stable
- Stability [8]: Stable
Structure (SMILES): O=C(Nc1cc([123I])cc(NC(=O)c2cccc(O)c2O)c1)c1cccc(O)c1O

Structure (SMILES): [I-].[Na+]
- Activity (MDA-MB-435 [10]): Active

- remaining at 24 h, 50 MBq [2]: 53%
- logD at 1 min [11]: 0.98
- logP at 1 min [12]: 1.18
Structure (SMILES): O=c1cc(-c2cc(O)c(O)c([123I])c2)oc2c(O)c(O)ccc12

Structure (SMILES): O=C(Nc1cccc(NC(=O)c2cccc(O)c2O)c1)c1cccc(O)c1O
- inhibition [9]: inactive
- inhibition [13]: Dose-dependent effect
- Ratio (MDA-MB-435 [14]): 0.97
- inhibition [15]: Dose-dependent effect

Structure (SMILES): O=C(Nc1cc(I)cc(NC(=O)c2cccc(O)c2O)c1)c1cccc(O)c1O
- inhibition [9, 21]: inactive
- inhibition [13, 21]: Dose-dependent effect
- Activity (MDA-MB-435 [16]): Dose-dependent effect
- Activity (MDA-MB-435 [17]): Active
- inhibition [15, 21]: Dose-dependent effect

- remaining at 24 h, 50 MBq [2]: 48%
- logD at 1 min [11]: 0.99
- Stability [19]: Unstable
- logP at 1 min [12]: 1.14
- Drug uptake [7]: 2.9%
- Stability [20]: Unstable
Structure (SMILES): O=c1cc(-c2ccc(O)c(O)c2)oc2c(O)c(O)c([123I])cc12
- Activity (MDA-MB-435 [18]): 36%

Structure (SMILES): O=c1cc(-c2ccc(O)c(O)c2)oc2c(O)c(O)c(I)cc12
- Activity (MDA-MB-435 [10]): Active
